From ChEMBL document CHEMBL4373712, “Bioactivatable Pseudotripeptidization of Cyclic Dipeptides To Increase the Affinity toward Oligopeptide Transporter 1 for Enhanced Oral Absorption: An Application to Cyclo(l-Hyp-l-Ser) (JBP485)” (J Med Chem, 2019)
pKi: −log10 of the molar value. Active and inactive are the calls of the source. The rule behind the calls is not given here.

Tests used:
[1] = Cmax in Sprague-Dawley rat assessed as JBP485 level at 12 mg/kg equiv of JBP485 administered orally by UPLC-MS/MS analysis; format: ADME, organism-based; set-up: dose 12 mg/kg, route oral; conditions: in vivo, po
Outline: (§1)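 Male SD rats, 200-250 g, fasted 12 h with water, n=6. Oral dose of 12 mg/kg as JBP485 equivalent; dose-effect arms at 12 and 100 mg/kg. JBP485 given iv at 6 mg/kg as the reference. Jugular blood taken at 0.083-10 h. Plasma JBP485 by UPLC-MS/MS. Absolute F = (AUCpo×Div)/(AUCiv×Dpo)×100%, using AUC0-t.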

[2] = Oral bioavailability in Sprague-Dawley rat at 12 mg/kg by UPLC-MS/MS analysis; format: ADME, organism-based; conditions: in vivo; outline: as §1
[3] = Cmax in Beagle dog at 12 mg/kg, po by UPLC-MS/MS analysis; format: ADME, organism-based, Canis lupus familiaris; set-up: dose 12 mg/kg, route oral; conditions: in vivo
Outline: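 Male beagle dogs, 2 years old, 8-10 kg, n=6. Single oral dose of 12 mg/kg (prodrug dosed as JBP485 equivalent) given in aqueous solution. Jugular venipuncture blood taken at 0.167-8 h into sodium heparin tubes. Plasma JBP485 measured by UPLC-MS/MS; AUC0-t and Cmax from the concentration-time profiles.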

[4] = Terminal half life in Sprague-Dawley rat assessed as JBP485 level at 100 mg/kg, po by LC-MS/MS analysis; format: ADME, organism-based; conditions: in vivo
Outline: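 Male SD rats (200–250 g) fasted 12 h, given JBP485 or prodrug (calculated as JBP485) orally at 12 or 100 mg/kg. Jugular blood sampled 0.083–10 h, plasma JBP485 by UPLC-MS/MS; n=6.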

[5] = test system: Rattus norvegicus; experiment: Anti-hepatitis activity in ANIT-induced Sprague-Dawley rat model of liver injury assessed as reduction in liver necrosis at 6.25 to 12.5 mg/kg, ip administered 30 mins prior to ANIT challenge and subsequent dosing at 8, 22, 32, and 46 hrs post ANIT challenge and measured 48 hrs post ANIT challenge by H and E staining-based assay; format: functional, organism-based
Outline: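 ANIT 50 mg/kg ip liver-injury model in male SD rats, 6 per group. Oral or ip treatment at 30 min before and 8, 22, 32 and 46 h after ANIT. Liver excised at 48 h, fixed in 4% formalin, stained with H&E, and examined microscopically for hepatocellular edema and necrosis.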

[6] = target: T1, Solute carrier family 15 member 1 (Homo sapiens, UniProt P46059); experiment: Substrate activity at PEPT1 in human Caco2 cells assessed as inhibition of Gly-Sar uptake by LC-MS/MS analysis; format: cell-based
T1 sequence (P46059 whole entry): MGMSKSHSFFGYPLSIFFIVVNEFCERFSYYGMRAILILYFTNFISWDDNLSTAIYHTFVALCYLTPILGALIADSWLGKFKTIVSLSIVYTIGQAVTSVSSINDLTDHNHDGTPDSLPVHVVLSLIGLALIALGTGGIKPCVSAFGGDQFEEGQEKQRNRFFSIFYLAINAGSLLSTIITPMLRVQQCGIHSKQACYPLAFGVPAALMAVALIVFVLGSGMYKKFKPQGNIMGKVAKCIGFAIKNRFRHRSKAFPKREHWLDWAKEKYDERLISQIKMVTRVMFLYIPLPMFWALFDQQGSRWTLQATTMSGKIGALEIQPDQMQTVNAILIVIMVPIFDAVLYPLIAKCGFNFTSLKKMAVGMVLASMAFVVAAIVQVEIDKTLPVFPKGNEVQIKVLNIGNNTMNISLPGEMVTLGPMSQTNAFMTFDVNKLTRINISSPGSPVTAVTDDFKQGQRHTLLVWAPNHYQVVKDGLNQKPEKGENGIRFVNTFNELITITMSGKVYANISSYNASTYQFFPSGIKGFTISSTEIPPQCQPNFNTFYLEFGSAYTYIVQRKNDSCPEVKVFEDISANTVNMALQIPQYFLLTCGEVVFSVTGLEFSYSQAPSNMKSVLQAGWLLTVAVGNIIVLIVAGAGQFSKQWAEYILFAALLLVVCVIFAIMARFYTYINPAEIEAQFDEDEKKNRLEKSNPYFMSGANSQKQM
Outline: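 Caco-2 cells with 0.5 mM Gly-Sar probe substrate and competitor at 0.5–50 mM. IC50 by nonlinear fitting; n=3.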

Row | SMILES | Cmax [1] [µM] | bioavailability [2] [%] | Cmax [3] [nM/ml] | beta t1/2 [4] [h] | Activity [5] | pKi [6]
1 | CC(C)[C@H](N)C(=O)OC[C@@H]1NC(=O)[C@@H]2C[C@@H](O)CN2C1=O | 113 | – | – | – | – | –
2 | O=C1N[C@@H](CO)C(=O)N2C[C@H](O)C[C@@H]12 | – | 21 | 26.65 | 1.5 | Active | 1.44
